This is an account of results in ChEMBL document CHEMBL3414498, “Design and synthesis of 3-(3-((9H-carbazol-4-yl)oxy)-2-hydroxypropyl)-2-phenylquinazolin-4(3H)-one derivatives to induce ACE inhibitory activity” (Eur J Med Chem, 2015).

Activity calls are given as the source filed them. The calls are words filed in the database; no cut-off is given here.

For assay [1], the target named is Angiotensin-converting enzyme (Homo sapiens) (UniProt P12821). As to the kind of experiment: Inhibition of ACE (unknown origin) at 1 uM using synthetic peptide hippuryl-histidyl-leucine substrate by high-throughput colorimetric screening method. The gist of the method: (§1)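 ACE activity was followed by the release of hippuric acid from the substrate hippuryl-histidyl-leucine. The released hippuric acid was converted to a yellow product with pyridine and benzene sulfonyl chloride, and the colour was read colorimetrically as absorbance. Each condition was run in triplicate and averaged, with lisinopril as the reference standard.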
Chain of Angiotensin-converting enzyme (Homo sapiens) (P12821 whole entry): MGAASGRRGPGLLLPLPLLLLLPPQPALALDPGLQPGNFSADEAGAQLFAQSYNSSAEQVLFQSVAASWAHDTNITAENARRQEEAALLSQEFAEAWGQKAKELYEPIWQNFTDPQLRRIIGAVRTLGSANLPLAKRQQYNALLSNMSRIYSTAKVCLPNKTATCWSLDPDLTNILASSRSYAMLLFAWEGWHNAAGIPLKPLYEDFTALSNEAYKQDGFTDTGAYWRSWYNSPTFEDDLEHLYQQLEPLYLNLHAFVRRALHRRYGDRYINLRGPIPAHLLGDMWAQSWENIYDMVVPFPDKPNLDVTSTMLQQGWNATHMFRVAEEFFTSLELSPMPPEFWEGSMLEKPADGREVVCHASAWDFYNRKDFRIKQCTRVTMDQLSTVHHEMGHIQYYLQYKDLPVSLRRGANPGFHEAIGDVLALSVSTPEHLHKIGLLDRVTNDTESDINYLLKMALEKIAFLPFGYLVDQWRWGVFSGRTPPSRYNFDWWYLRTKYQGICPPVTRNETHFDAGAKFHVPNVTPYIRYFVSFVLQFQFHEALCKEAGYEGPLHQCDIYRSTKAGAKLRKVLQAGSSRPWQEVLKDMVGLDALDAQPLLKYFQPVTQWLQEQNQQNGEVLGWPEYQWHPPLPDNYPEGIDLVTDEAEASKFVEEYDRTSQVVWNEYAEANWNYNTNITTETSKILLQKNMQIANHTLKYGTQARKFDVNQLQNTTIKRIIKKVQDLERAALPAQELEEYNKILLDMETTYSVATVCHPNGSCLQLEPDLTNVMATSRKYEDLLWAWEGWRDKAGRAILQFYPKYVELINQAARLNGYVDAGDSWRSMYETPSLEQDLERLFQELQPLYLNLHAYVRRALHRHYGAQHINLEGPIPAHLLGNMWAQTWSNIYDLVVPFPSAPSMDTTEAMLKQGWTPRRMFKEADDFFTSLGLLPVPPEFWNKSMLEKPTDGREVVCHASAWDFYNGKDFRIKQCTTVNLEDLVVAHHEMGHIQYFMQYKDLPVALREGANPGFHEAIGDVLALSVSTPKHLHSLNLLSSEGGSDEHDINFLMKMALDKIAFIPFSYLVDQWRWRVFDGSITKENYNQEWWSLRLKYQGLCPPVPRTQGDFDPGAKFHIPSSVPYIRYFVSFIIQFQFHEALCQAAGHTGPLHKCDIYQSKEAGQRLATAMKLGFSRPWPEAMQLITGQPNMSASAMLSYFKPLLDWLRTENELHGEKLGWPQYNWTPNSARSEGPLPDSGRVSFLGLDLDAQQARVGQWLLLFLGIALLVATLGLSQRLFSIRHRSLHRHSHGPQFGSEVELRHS

Assay [2] has the same target. As to the kind of experiment: Inhibition of ACE (unknown origin) at 1 uM using synthetic peptide hippuryl-histidyl-leucine substrate by high-throughput colorimetric screening method relative to lisinopril.
Assay [3] shares this target. The experiment in a line: Inhibition of ACE (unknown origin) at 0.5 uM to 10 uM uM using synthetic peptide hippuryl-histidyl-leucine substrate by high-throughput colorimetric screening method. The gist of the method: as §1

A word on the inhibition: it is the drop in the measured response relative to a control, in per cent. For `O=c1c2ccccc2nc(-c2ccccc2)n1CC(O)COc1cccc2[nH]c3ccccc3c12` (stereo not drawn), the inhibition in assay [1] was greater than 75%; in assay [2] it was 100%. Also, the inhibition entry in assay [3] is “Active”.
In assay [1], `O=c1c2ccccc2nc(-c2ccc(Cl)cc2Cl)n1CC(O)COc1cccc2[nH]c3ccccc3c12` (stereo not drawn) had an inhibition of 17%.
With `O=c1c2ccccc2nc(-c2ccc([N+](=O)[O-])cc2)n1CC(O)COc1cccc2[nH]c3ccccc3c12` (stereo not drawn), the inhibition in assay [1] turned out to be 17%.
As to `O=c1c2ccccc2nc(C(F)(F)F)n1CC(O)COc1cccc2[nH]c3ccccc3c12` (stereo not drawn), the figures for the inhibition in assay [1] and in assay [2] were greater than 75% and 82.9%, respectively. The inhibition result in assay [3] is “Active”.
Take `O=c1c2ccccc2nc(-c2ccc(F)cc2)n1CC(O)COc1cccc2[nH]c3ccccc3c12` (stereo not drawn): the inhibition in assay [1] came out at 17%.
For the compound `Cc1ccc(-c2nc3ccccc3c(=O)n2CC(O)COc2cccc3[nH]c4ccccc4c23)cc1` (stereo not drawn), the values for the inhibition in assay [1] and in assay [2] were greater than 75% and 100%, respectively. Moreover, in assay [3], the inhibition entry was “Active”.
Compound `Cc1nc2ccccc2c(=O)n1CC(O)COc1cccc2[nH]c3ccccc3c12` (stereo not drawn) returned an inhibition in assay [1] of 17%.
